Shown are actives, neighbours in structure and some others; about 2.1% of the full set was active somewhere.
TLR4-MyD88 BLA = TLR4-MyD88 interaction inhibition in cells; HeLa CL3-4 TLR4/MyD88 BLA complementation, FRET ratio; 200,000 compounds, 0.18% hits; O00206+Q99836; inhibition, % at 8.4 µM; in the data active means inhibition above about 25%;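 further: 0% = vehicle and 100% = reference inhibitor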
TLR9-MyD88 inh = blocks human TLR9 binding to MyD88; AID 504734; 340,000 compounds, 0.21% hits; CHO BLA complementation TLR9-MyD88, CCF4 FRET ratio; inhibition, % at 4.98 µM; Q9NR96+Q99836;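 active means inhibition above the mean over all tested compounds plus 3 SD, cut at about 21% in these data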;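 further: 0% = DMSO only wells and 100% = clavulanate BLA inhibitor control wells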
MIN6 prolif-1 = MIN6 beta-cell proliferation induction | 330,000 compounds, 0.29% hits | proliferation, % at 10 µM | MIN6 cells proliferation, ATPlite luminescence, 48 h; cells starved in 0.2% serum; 100% = growth in 10% serum | AID 2380;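 active means compounds whose signal lies at least 3.5 SD above the mean of all wells on their plate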;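 further: 0% = DMSO-treated cells in low-serum medium and 100% = 10% serum control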
MC4R ag barr = human MC4R agonism via beta-arrestin; U2OS MC4R beta-arrestin complementation, luminescence; percent of melanotan II response, DMSO zero; activation, % at 8.9 µM; 360,000 compounds, 0.98% hits;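 active means activation above a per-plate cutoff, the mean activation of sample wells on that plate plus 3 SD, cut at about 8% in these data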
Target sequence (P32245 whole entry, looked up): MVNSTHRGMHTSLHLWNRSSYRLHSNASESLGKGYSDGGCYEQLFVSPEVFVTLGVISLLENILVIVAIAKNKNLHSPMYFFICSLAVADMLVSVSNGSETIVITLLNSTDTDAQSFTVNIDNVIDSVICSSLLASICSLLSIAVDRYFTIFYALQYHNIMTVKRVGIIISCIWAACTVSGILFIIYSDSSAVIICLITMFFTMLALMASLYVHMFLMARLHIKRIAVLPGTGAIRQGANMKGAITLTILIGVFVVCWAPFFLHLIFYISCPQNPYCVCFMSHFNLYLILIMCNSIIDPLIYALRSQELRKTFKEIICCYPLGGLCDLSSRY
NOD2 RIPK2 PPI = blocks binding of human NOD2 to RIPK2; O43353; CHO BLA complementation NOD2-RIPK2, CCF4 ratio; inhibition, % at 4.98 µM; 360,000 compounds, 0.38% hits; AID 624267; in the data active means inhibition above about 21%;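 further: 0% = vehicle only and 100% = reference blocker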
MC4R antag cAMP = human MC4R antagonism in cAMP assay | inhibition, % at 6.5 µM | 360,000 compounds, 0.48% hits | P32245 | MC4R-expressing cells, MTII-stimulated cAMP, LANCE TR-FRET;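 active means inhibition above its plate's cutoff, the mean of tested wells on that plate plus 3 SD, cut at about 29% in these data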;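 further: 0% = Melanotan II alone and 100% = Melanotan II plus saturating MCL0020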
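Assay system: human MC4R-expressing U2OS cells; reagent: Melanotan II stimulation of cells; dosing: 6.5 µM single dose; timing: compound 30 min, challenge 1 h, detection 1 h; signal: TR-FRET cAMP assay; replicates: one well per compound, no replicates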
MIN6 prolif-2 = confirmation of inducers of beta-cell replication in MIN6 cells | shares compounds with MIN6 prolif-1 | MIN6 beta-cell proliferation, ATPlite luminescence, 48 h; cells kept in 0.2% serum; scaled between 0.2% and 10% serum | proliferation increase, % at 50 µM | 920 tested, under 10 active;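 active means proliferation increase above 40% at any of the four tested concentrations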
The depositor's hits bear a star.

How did O=C(c1cccc(Cl)c1)N1CCN(c2ccc(N3CCOCC3)nn2)CC1 do in these assays?
TLR9-MyD88 inh: 4.0; MIN6 prolif-1: 14.3*; MC4R ag barr: -0.2; NOD2 RIPK2 PPI: -4.6; MC4R antag cAMP: 7.8; MIN6 prolif-2: -1.0

Results for O=C(NC1CCCC1)C(c1ccncc1)N(C(=O)c1csnn1)c1ccc(F)c(Cl)c1 (centres undefined) ?
TLR9-MyD88 inh: -5.4; MIN6 prolif-1: 5.9*; MC4R ag barr: -1.0; NOD2 RIPK2 PPI: -15.6; MC4R antag cAMP: 3.7; MIN6 prolif-2: -0.2

How did CCCCOC(=O)c1ccc(S(N)(=O)=O)o1 do in these assays?
TLR4-MyD88 BLA: -6.1; TLR9-MyD88 inh: 6.9; MIN6 prolif-1: 0.0; MC4R ag barr: -0.3; NOD2 RIPK2 PPI: -2.7; MC4R antag cAMP: 0.7

What do the screens show for `CC1CCC(n2c(=S)[nH]c3ccccc3c2=O)CC1` (centres undefined)?
TLR4-MyD88 BLA: 6.8; TLR9-MyD88 inh: 0.2; MIN6 prolif-1: 11.0*; MC4R ag barr: 0.5; NOD2 RIPK2 PPI: 4.7; MC4R antag cAMP: -9.7; MIN6 prolif-2: -3.5

What do the screens show for `O=C(/C=C/c1ccccc1)NC(=S)Nc1ccccc1`?
TLR9-MyD88 inh: 8.9; MIN6 prolif-1: -4.5; MC4R ag barr: 1.0; NOD2 RIPK2 PPI: 0.8; MC4R antag cAMP: 5.1

How did CN1CCN(c2nc(C#N)cc(-c3ccccc3)n2)CC1 do in these assays?
TLR4-MyD88 BLA: -6.2; TLR9-MyD88 inh: -2.8; MIN6 prolif-1: 9.8*; MC4R ag barr: -1.1; NOD2 RIPK2 PPI: -3.4; MC4R antag cAMP: -2.5; MIN6 prolif-2: -4.8

What do the screens show for `Cc1ccc(S(=O)(=O)N(CC(O)CN2C(=O)NC(C)(C)C2=O)c2ccccc2)cc1` (centres undefined)?
TLR4-MyD88 BLA: 8.6; TLR9-MyD88 inh: -3.5; MIN6 prolif-1: 8.8*; MC4R ag barr: -1.6; NOD2 RIPK2 PPI: 0.2; MC4R antag cAMP: 5.5; MIN6 prolif-2: -0.7

Results for O=c1c2ccccc2sn1-c1cccc(Cl)c1 ?
TLR9-MyD88 inh: 10.7; MC4R ag barr: -1.2; NOD2 RIPK2 PPI: 0.8; MC4R antag cAMP: 1.9

What do the screens show for `COc1ccc(Cl)cc1NC(=O)CCNS(=O)(=O)c1cccc2nonc12`?
TLR9-MyD88 inh: 1.0; MIN6 prolif-1: 0.6; MC4R ag barr: -1.0; NOD2 RIPK2 PPI: -4.5; MC4R antag cAMP: -3.3

What do the screens show for `Cc1ccc(S(=O)(=O)N(CCC(=O)O)c2ccccc2)cc1`?
TLR4-MyD88 BLA: -11.7; TLR9-MyD88 inh: -7.0; MIN6 prolif-1: -1.9; MC4R ag barr: -2.2; NOD2 RIPK2 PPI: -3.4; MC4R antag cAMP: 3.2

How did COc1cccc(C=Cc2nccc3ccccc23)c1OC do in these assays?
TLR9-MyD88 inh: -0.4; MC4R ag barr: 0.0; NOD2 RIPK2 PPI: 3.9; MC4R antag cAMP: 0.9

What do the screens show for `O=S(=O)(N[C@H](CO)c1ccccc1)c1ccc(Br)cc1F`?
TLR9-MyD88 inh: -5.7; MC4R ag barr: 1.3; NOD2 RIPK2 PPI: -6.1; MC4R antag cAMP: -0.1

How did CCOc1ncccc1C(=O)Nc1ccc(C)cn1 do in these assays?
TLR9-MyD88 inh: -1.4; MIN6 prolif-1: 11.0*; MC4R ag barr: -4.3; NOD2 RIPK2 PPI: 0.8; MC4R antag cAMP: 0.3; MIN6 prolif-2: 2.1

Results for COc1ccccc1-c1cc(C(=O)Nc2cccnc2Cl)no1 ?
TLR9-MyD88 inh: -16.0; MIN6 prolif-1: -1.2; MC4R ag barr: 7.6; NOD2 RIPK2 PPI: -1.0; MC4R antag cAMP: 21.4

What do the screens show for `CCc1nc2c(OCCc3cccc(OC)c3)cccn2c1N(C)C(=O)c1cccs1`?
MC4R ag barr: -0.5; NOD2 RIPK2 PPI: 1.8; MC4R antag cAMP: 2.8

What do the screens show for `Cc1ccc(C2=NNC(C(O)C(O)C(O)CO)S2)cc1` (centres undefined)?
TLR4-MyD88 BLA: -8.4; TLR9-MyD88 inh: 5.9; MIN6 prolif-1: 5.8*; MC4R ag barr: 1.3; NOD2 RIPK2 PPI: -11.8; MC4R antag cAMP: 3.7; MIN6 prolif-2: 0.5

What do the screens show for `CCOC(=O)Cc1csc(SCC(=O)NC2CCC(C)CC2)n1` (centres undefined)?
TLR9-MyD88 inh: 6.8; MIN6 prolif-1: -2.6; MC4R ag barr: 0.6; NOD2 RIPK2 PPI: -14.3; MC4R antag cAMP: 1.9

From PubChem BioAssay
